Hits are enriched below; roughly 6.4% of the tested compounds scored in any of these assays.
Fibroblast inh: blocks proliferation of human lung fibroblasts; LL 47 human lung fibroblast viability, ATP luminescence; hits give low values; viability, % at 10 µM; 85,000 compounds, 1.1% hits;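 active = viability at or below 50% in the single dose screen; inactive = viability above 50%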;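 note: compound exposure lasted 72 h before the ATP readout; 100% = median luminescence of untreated cell-only wells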
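Material: human LL 47 lung fibroblast cells; quantity: 1,150 cells/well; medium: IMEM plus 15% FBS; doses: 0.1% DMSO in all compound wells; timing: overnight attachment after seeding, then 72 h compound exposure at 37 °C; detection: CellTiter-Glo luminescence; measure: % viability of median cell-only signal; controls: cell-only wells, no compound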
HUVEC inhibit: human endothelial cell proliferation inhibition; HUVEC proliferation, CellTiter-Glo luminescence, 72 h; hits give low values; viability, % at 10 µM (by protocol); 86,000 compounds, 1.1% hits;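 active = viability at or below 30%; inactive = viability above 30%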;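 note: 100% = median luminescence of DMSO-only cell control wells on each plate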
Jurkat tox 60K: cytotoxicity toward Jurkat cells; Jurkat E6.1 viability, ATP luminescence, 48 h; inhibition, % at 4 µM; 56,000 compounds, 1.2% hits; AID 463;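 active = inhibition above the mean inhibition of all tested compounds plus 3 SD, cut at about 28% in these data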
H69AR inhibit: growth inhibitors of human H69AR lung tumor cells; viability, % at 10 µM; AID 598; H69AR lung tumor viability, ATP luminescence, 72 h; hits give low values; 85,000 compounds, 6% hits;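 active = viability at or below 40%; inactive = viability above 40%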;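 note: multidrug resistant small cell line overexpressing MRP-1 efflux transporter; 100% = mean luminescence of untreated control wells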
E coli WT exp: growth inhibitors of E. coli BW25113 wild type. OD600 absorbance. growth inhibition, % at 100 µM. 98,000 compounds, 0.15% hits. AID 710;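 active = growth inhibition above about 50% at one test dose, limit read from the data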;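 note: growth measured after 20 h incubation at 37 °C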
Ecoli tolC: E. coli tolC mutant growth inhibition; E. coli BW25113 tolC mutant growth, OD615; growth inhibition, % at 10 µM (by protocol); 65,000 compounds, 2.2% hits;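 active = growth inhibition at or above a cutoff equal to the mean over every tested compound plus 3 SD, cut at about 60% in these data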;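 note: growth measured after 20 h incubation at 37 °C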
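Signal: optical density read at 615 nm; Assay system: E. coli ΔtolC::kan strain BW25113; Times: 20 h incubation with compound, 37 °C; Dosing: 10 µM final, single dose.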
* marks the source's active call; other numbers are inactive results; . = no result given.

SMILES | Fibroblast inh | HUVEC inhibit | Jurkat tox 60K | H69AR inhibit | E coli WT exp | Ecoli tolC
CCOc1ccc(N2C(=O)c3ccc(C(=O)OCc4c(C)noc4C)cc3C2=O)cc1 | 72.3 | 41.6 | -1.6 | 35.8* | 2.0 | -8.2
Clc1ccc(C2=Nn3c(nnc3-c3cc(-c4ccccc4)n[nH]3)SC2)cc1 | . | . | . | . | 2.0 | .
Cc1cc2cc(CNC(=O)Cc3cccs3)ccc2n1C | 107.3 | 60.7 | -7.9 | 37.6* | . | 7.2
Cc1ccccc1N1C(=O)c2ccccc2N2C(=O)c3ccccc3C12 (configuration not stated) | 80.2 | 84.6 | . | 57.7 | -3.0 | .
COc1ccc(Cl)cc1NS(=O)(=O)c1ccc(OC)c(OC)c1 | 103.6 | 91.3 | . | 95.2 | . | .
CC(C)Cc1nc2oc3c(NCC4CCCO4)ncnc3c2c2c1CCC2 (configuration not stated) | 85.0 | 52.7 | 2.1 | 32.8* | 1.0 | .
Cc1cc(OCCn2cc(/C(N)=N/O)c3ccccc32)ccc1Cl | . | . | . | . | -5.0 | .
C=CCOC(=O)C1=C(C)OC(N)=C(C#N)C1c1c(C)nn(-c2ccccc2)c1Cl (configuration not stated) | 90.8 | 84.5 | 2.4 | 28.7* | 5.0 | 17.2
COc1ccc(C2N(C(=O)CN3CCOCC3)CCN2S(=O)(=O)c2ccccc2)cc1 (configuration not stated) | . | 87.2 | 1.4 | 22.0* | -2.0 | -10.9
CCOc1cc(S(=O)(=O)NCc2ccc(OC)cc2)c(OCC)cc1-n1cnnn1 | 56.4 | 58.1 | . | 21.6* | -10.0 | .
O=C(Nc1ccc(Br)c(Cl)c1)c1ccco1 | 94.2 | 82.7 | -1.2 | 53.3 | 5.0 | 100.0*
CC1CC(C)CN(C(=O)CSc2nnc(-c3ccc(Cl)s3)o2)C1 (configuration not stated) | 98.0 | 98.7 | -5.3 | 87.7 | -2.0 | 70.7*
COC1(OC)N=C(N)C2(C#N)C(c3ccc4c(c3)OCO4)C12C#N (configuration not stated) | 87.2 | 84.4 | -12.7 | 32.9* | 1.0 | 4.9
CCOC(=O)c1oc2ccccc2c1NC(=O)c1cccc(OC)c1OC | 88.6 | 62.8 | 5.1 | 29.8* | -5.0 | 55.2
O=C(c1ccccc1)N1CCN(C(=O)c2cc3ccccc3o2)CC1 | 104.6 | 99.8 | . | 94.1 | 1.0 | .
COc1ccc(/C=N/n2c(SC)nnc2-c2ccccc2)cc1C | 88.1 | 86.9 | 2.7 | 26.2* | -5.0 | 86.9*
Cc1ccccc1C(=O)c1c[nH]c(C(=O)NCc2cccs2)c1 | . | . | . | . | 2.0 | .
O=C(Oc1ccc(Cl)c2cccnc12)c1ccco1 | 4.2* | 31.8 | . | 1.3* | 100.0* | .
O=C(Nc1nnc(COc2ccccc2)s1)C1CCN(S(=O)(=O)c2ccc(Cl)cc2)CC1 | 80.5 | 77.1 | . | 33.0* | 1.0 | .
O=C(Cn1nnc(-c2ccncc2)n1)N(C1CCCCC1)C1CCCCC1 | 97.5 | 105.7 | -2.1 | 83.3 | 1.0 | 18.7
O=C(NCCN1CCOCC1)c1cccc(Cl)c1 | 89.3 | 88.7 | 1.6 | 87.6 | 1.0 | -12.3
CNC(=O)Cn1nc(-c2ccc(C)c(S(=O)(=O)N(C)C)c2)c2ccccc2c1=O | 108.9 | 92.8 | . | 76.6 | . | .
O=C(COc1ccccc1)Nc1nnc(-c2ccc3c(c2)CCCC3)o1 | 98.5 | 91.3 | . | 76.0 | -6.0 | .
CCn1nc(C)cc1-c1n[nH]c(=S)n1N | . | . | . | . | 5.0 | .
O=C(Nc1ccncc1)c1ccc2c(c1)C(=O)N(C1CCCCC1)C2=O | 96.7 | 105.1 | . | 96.5 | -5.0 | .
SMILES | Fibroblast inh | HUVEC inhibit | Jurkat tox 60K | H69AR inhibit | E coli WT exp | Ecoli tolC
COc1cc(OC)cc(C(=O)N(Cc2nc(-c3cccc(C)c3)no2)C(C)C)c1 | 96.6 | 91.5 | 3.4 | 68.2 | -10.0 | 66.6*
CCCCN(CCCNC(=O)c1ccc2nc(N3CCOCC3)sc2c1)Cc1ccccc1 | 93.3 | 69.7 | . | 48.6 | 0.0 | .
CCOC(=O)N1CCN(C(=O)c2cc3sccc3n2C)CC1 | . | . | -5.0 | . | 0.0 | 1.9
Cc1nnc(-c2cnn(-c3ccccc3)c2N)n1Cc1ccc(F)cc1 | . | . | . | . | 5.0 | .
COc1cc2cc(CN(Cc3nnnn3Cc3ccco3)C3CCCCC3)c(=O)[nH]c2cc1OC | 89.9 | 83.5 | 1.7 | 48.7 | 3.0 | 20.4
Cc1cc(C)c2c(=O)n(CC(=O)N3CCC(Cc4ccccc4)CC3)sc2n1 | 65.5 | 89.8 | -0.5 | 4.8* | 5.0 | -6.4
Cn1c(=O)n(Cc2ccccc2F)c(=O)c2c1nc1n2CCCN1CCc1ccccc1 | 94.2 | 90.5 | 1.8 | . | -6.0 | 6.3
CCOc1cc(C#N)c(NC(=O)CSc2nnnn2-c2ccc(OC)cc2)cc1OCC | 92.3 | 99.0 | 2.7 | 36.5* | -1.0 | -1.5
COc1ccc(OC)c(N2Cc3cc(C)c(C)cc3C2)c1 | 95.0 | 92.0 | 0.6 | 82.2 | 7.0 | 3.0
Cc1ccccc1NC(=O)c1c(O)c2cccc3c2n(c1=O)CC3 | 98.5 | 103.6 | -3.0 | 66.5 | . | -33.5
CCCc1cc(C(=O)N2CCN(c3ccccc3C)CC2)cs1 | 101.7 | 101.6 | 0.7 | 74.6 | -1.0 | 100.0*
Cc1ccc(-c2noc(CSc3nnnn3C3CCCCC3)n2)cc1 | 97.2 | 82.2 | -1.0 | 85.8 | 2.0 | 72.6*
CCCCCCCOc1ccc(OC(=O)c2ccncc2)cc1 | 67.5 | 42.5 | . | 73.4 | -10.0 | .
O=c1c2c(nc3n1CCCCC3)-c1ccccc1CC21CCCC1 | 101.5 | 82.8 | -3.7 | 85.8 | -6.0 | 90.6*
Cc1nc2ccccc2c2c1C(=O)N(C1CCCCCCC1)C2=O | 95.1 | 103.2 | . | 70.9 | 0.0 | .
Cc1ccccc1NC(=O)c1c(O)c2cccc3c2n(c1=O)CCC3 | 92.4 | 97.8 | -1.8 | 30.9* | . | -15.4
COc1cccc2cc(-c3nnc(SCC(=O)Nc4cc(C(F)(F)F)ccc4Cl)n3N)oc12 | 88.3 | 68.5 | 6.0 | 7.6* | -8.0 | -1.1
Cc1cc(C)c2c(CC(=O)N(CCC#N)Cc3cccnc3)coc2c1 | 97.3 | 100.6 | 0.3 | 80.3 | 9.0 | -0.3
CN1CCN(C(=O)c2cc(-c3cccc(Cl)c3)on2)CC1 | 102.9 | 86.4 | -5.4 | 107.1 | -8.0 | -22.1
Cc1csc(NC(=O)C2CCCN(S(=O)(=O)c3ccc(Br)s3)C2)n1 (configuration not stated) | 104.2 | 107.0 | . | 71.2 | -3.0 | 71.0*
CC(C)Cn1c(=O)c2c(nc3n2CCCN3CCc2ccccc2)n(C)c1=O | 93.4 | 96.6 | 17.5 | 33.6* | 3.0 | 46.4
CCn1cc(C(=O)NC2CC3CCC2C3)c(=O)c2ccc(C)nc21 (configuration not stated) | 98.2 | 87.7 | -5.1 | 96.5 | . | -0.2
COc1ccc(S(=O)(=O)n2nc(C)cc2C)c(C)c1C | 97.7 | 97.8 | . | 84.1 | -1.0 | .
CCNC(=O)c1sc(=S)n(CC)c1N | . | . | 8.0 | . | 4.0 | -29.8
O=C(O)CNc1nc(Cl)ccc1[N+](=O)[O-] | 93.0 | 85.2 | . | 82.1 | -4.0 | .
Cc1cc(C)nc(Nc2n[nH]c(COc3ccccc3)n2)n1 | 99.6 | 102.3 | 2.0 | 98.2 | . | -3.8

Bioassay records: PubChem BioAssay, several laboratories
